The source of these data is ChEMBL document CHEMBL4616638, “Inhibition of HIV-1 RT activity by a new series of 3-(1,3,4-thiadiazol-2-yl)thiazolidin-4-one derivatives” (Bioorg Med Chem, 2020).

Data set [1] is described as follows: Selectivity index, ratio of CC50 for human MT4 cells to EC50 for antiviral activity againstHIV1 infected in human MT4 cells. Conditions: read-out: Ratio CC50/EC50. Type of data set: toxicity, cell-based. An outline of the steps:
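Ratio CC50/EC50, both from the same 5-day MTT run in MT-4 cells, mock-infected versus HIV-infected (100–300 CCID50) wells.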

The target in data set [2] is Human immunodeficiency virus type 1 reverse transcriptase (Human immunodeficiency virus 1, UniProt Q72547). The data set is described as follows: Inhibition of wild type recombinant HIV1 reverse transcriptase p66/p51 using poly(rA)/oligo(dT)16 as template/primer measured after 40 mins by picogreen dye-based spectrofluorometric method.
Data set [3] relates to Human immunodeficiency virus 1. The data set is described as follows: Antiviral activity against HIV1 infected in human MT4 cells assessed as reduction in virus-induced cytopathic effect after 5 days by MTT assay. It counts as functional, organism-based. Conditions: Human immunodeficiency virus 1, MT4, 120 h. An outline of the steps:
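HIV stock at 100–300 CCID50 added to MT-4 cells (6 × 10^5 cells/ml after centrifugation of exponentially growing cells), compounds as serial 5-fold dilutions in triplicate wells. After 5 days, viability read by MTT reduction at 540 and 690 nm, median of three wells. EC50 taken as concentration reducing virus-induced cytopathic effect by 50%.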
On the technique in general: Protection from cytopathic effect is a common read-out in antiviral testing.

Data set [4] in a line: Cytotoxicity against human MT4 cells assessed as reduction in cell viability after 5 days by MTT assay. Type of data set: cell-based. An outline of the steps: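 Mock-infected MT-4 cells (6 × 10^5 cells/ml) run alongside infected wells, receiving serial 5-fold compound dilutions in triplicate. After 5 days, MTT formazan read at 540 and 690 nm, median of three wells. CC50 is the concentration lowering OD540 of mock-infected control by 50%.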
In general terms: Tetrazolium dyes change colour on reduction, which living cells bring about.

Structures are written as SMILES.

A word on the IC50: it is the midpoint of a concentration-inhibition curve. As a reminder, the EC50 is the concentration giving half of the maximal effect. As a reminder, the CC50 is the concentration giving 50% cytotoxicity. Regarding `O=C1CSC(c2ccccc2Cl)N1c1nnc(S)s1` (stereo unspecified), in data set [1], the selectivity ratio is < 1. Besides, the IC50 in data set [2] was > 100 µM. In addition, the EC50 in data set [3] was > 200 µM. Besides, the CC50 at 120 h in data set [4] turned out to be 200 µM.

For `NS(=O)(=O)c1ccc(NC(=O)CSc2nnc(N3C(=O)CSC3c3ccccc3)s2)cc1` (stereo unspecified), in data set [1], the selectivity ratio is < 1. Also, in data set [2], the IC50 was 30.6 µM. Besides, in data set [3], the EC50 was > 99.2 µM. In data set [4], the CC50 at 120 h is 99.2 µM.

For the compound `O=C1CSC(c2ccc(Cl)cc2)N1c1n[nH]c(=S)s1` (stereo unspecified), in data set [1], the selectivity ratio is < 1. Moreover, the IC50 in data set [2] was > 363 µM. In addition, the EC50 in data set [3] was > 195 µM. Moreover, in data set [4], the CC50 at 120 h was 195 µM.

Regarding `O=C1CSC(c2ccccc2)N1c1nnc(S)s1` (stereo unspecified), in data set [1], the selectivity ratio is 13. For the same compound, the IC50 in data set [2] was > 100 µM. Moreover, in data set [3], the concentration for a half-maximal effect (EC50) was determined as 32 µM. Further, in data set [4], the CC50 at 120 h was > 423 µM.

Turning to `CS(=O)(=O)c1ccc(NC(=O)CSc2nnc(N3C(=O)CSC3c3ccccc3)s2)cc1` (stereo unspecified), the selectivity ratio in data set [1] was < 1. Further, the IC50 in data set [2] amounted to 40.6 µM. The EC50 in data set [3] was > 130 µM. For the same compound, the CC50 at 120 h in data set [4] came to 130 µM.

With `Cc1ccnc2c1NC(=O)c1cccnc1N2C1CC1` [NEVIRAPINE], the CC50 at 120 h in data set [4] is > 15 µM.

In the case of `NS(=O)(=O)c1ccc(NC(=O)CSc2nnc(N3C(=O)CSC3c3ccc(Cl)cc3)s2)cc1` (stereo unspecified), in data set [2], the IC50 is 72 µM. Further, in data set [3], the 50% effective concentration (EC50) was ≥ 225 µM. The CC50 at 120 h in data set [4] is ≥ 222 µM.

On to `NS(=O)(=O)c1ccc(NC(=O)CSc2nnc(N3C(=O)CSC3c3ccccc3Cl)s2)cc1` (stereo unspecified), for which the half-inhibitory concentration (IC50) in data set [2] was 21.8 µM. Also, the EC50 in data set [3] is > 18.8 µM. Also, in data set [4], the CC50 at 120 h is ≥ 18.8 µM.

For the compound `CS(=O)(=O)c1ccc(NC(=O)CSc2nnc(N3C(=O)CSC3c3ccccc3Cl)s2)cc1` (stereo unspecified), in data set [2], the IC50 is 11.8 µM. For the same compound, in data set [3], the concentration giving a half-maximal response (EC50) was ≥ 173 µM. Besides, the CC50 at 120 h in data set [4] is ≥ 173 µM.

Take `NS(=O)(=O)c1ccc(NC(=O)CSc2nnc(N3C(=O)CSC3c3cccc(Cl)c3)s2)cc1` (stereo unspecified): the selectivity ratio in data set [1] was < 1. In addition, the IC50 in data set [2] amounted to 19.2 µM. Further, the EC50 in data set [3] is > 118 µM. Moreover, the CC50 at 120 h in data set [4] worked out at 118 µM.

In the case of `O=C1CSC(c2cccc(Cl)c2)N1c1nnc(S)s1` (stereo unspecified), the selectivity ratio in data set [1] is < 1. Further, in data set [2], the IC50 is > 100 µM. The EC50 in data set [3] is > 238 µM. Further, the CC50 at 120 h in data set [4] stood at 238 µM.

Take `CS(=O)(=O)c1ccc(NC(=O)CSc2nnc(N3C(=O)CSC3c3ccc(Cl)cc3)s2)cc1` (stereo unspecified): the selectivity ratio in data set [1] was < 1. Also, the IC50 in data set [2] amounted to 39.4 µM. Besides, in data set [3], the EC50 was > 116 µM. The CC50 at 120 h in data set [4] was 116 µM.

As for `CS(=O)(=O)c1ccc(NC(=O)CSc2nnc(N3C(=O)CSC3c3cccc(Cl)c3)s2)cc1` (stereo unspecified), the selectivity ratio in data set [1] is < 1. Moreover, the IC50 in data set [2] worked out at 15.8 µM. In addition, in data set [3], the EC50 was > 113 µM. Further, the CC50 at 120 h in data set [4] came out at 113 µM.
